# According to ChEMBL document CHEMBL1955783, “Identification and optimization of small molecule antagonists of vasoactive intestinal peptide receptor-1 (VIPR1)” (Bioorg Med Chem Lett, 2012):
# Calls of active or inactive are those of the source. The calls are words filed in the database; no cut-off is given here.
# Columns and labels:
# NCI-H1299 [1] = experiment: Cytotoxicity against human NCI-H1299 cells expressing VIPR1 up to 10 uM in presence of 2% serum; format: functional, cell-based
# Procedure, shortened: (§1)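 Cell proliferation in H727, H1299 and Calu6 lines, chosen for high VIPR1 expression. Medium held 2% serum to limit albumin sequestration. Compounds were tested at concentrations up to 10 µM.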
# NCI-H727 [2] = experiment: Cytotoxicity against human NCI-H727 cells expressing VIPR1 up to 10 uM in presence of 2% serum; format: functional, cell-based; procedure, shortened: as §1
# Calu-6 [3] = experiment: Cytotoxicity against human Calu6 cells expressing VIPR1 up to 10 uM in presence of 2% serum; format: functional, cell-based; procedure, shortened: as §1
# [4] = target: T1, Vasoactive intestinal polypeptide receptor 1 (Rattus norvegicus) (UniProt P30083); experiment: Displacement of [125I]VIP from vasoactive intestinal peptide receptor 1 in rat RKE cell membrane after 3 hrs by TopCount assay; format: cell membranes
# T1 sequence (whole entry): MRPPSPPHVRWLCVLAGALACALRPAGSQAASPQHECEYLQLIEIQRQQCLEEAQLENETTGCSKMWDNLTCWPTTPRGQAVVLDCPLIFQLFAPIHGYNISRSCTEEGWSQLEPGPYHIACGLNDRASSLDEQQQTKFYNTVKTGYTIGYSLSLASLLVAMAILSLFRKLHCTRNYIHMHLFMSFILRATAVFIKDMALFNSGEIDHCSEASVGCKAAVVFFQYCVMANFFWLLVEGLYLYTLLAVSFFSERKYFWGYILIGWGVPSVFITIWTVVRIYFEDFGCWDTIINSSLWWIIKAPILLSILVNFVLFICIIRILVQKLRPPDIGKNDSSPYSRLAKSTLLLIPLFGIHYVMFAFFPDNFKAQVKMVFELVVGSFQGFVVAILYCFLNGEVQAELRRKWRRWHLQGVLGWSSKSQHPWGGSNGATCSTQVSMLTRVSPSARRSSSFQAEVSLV
# Procedure, shortened: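 Membranes from RKE-VIPR cells, 5 µg/well final, preincubated 10 min at room temperature with wheat germ agglutinin-coated PVT beads in 50 mM HEPES, 5 mM MgCl2, 1 mM CaCl2, 0.1% BSA. IC50 taken from a four-parameter logistic fit after subtracting nonspecific binding, defined with excess VIP.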
# [5] = target: T2, Vasoactive intestinal polypeptide receptor 1 (Rattus norvegicus, UniProt P30083); experiment: Antagonist activity at vasoactive intestinal peptide receptor 1 in rat RKE cells assessed as inhibition of VIP-induced intracellular cAMP accumulation incubated for 15 mins prior to VIP-stimulation measured after 30 mins by HTRF assay
# T2 sequence (P30083 whole entry): T1 sequence (whole entry)
# Calu-6 [6] = experiment: Cytotoxicity against human Calu6 cells expressing VIPR1 in presence of 2% serum; format: functional, cell-based; procedure, shortened: as §1
# NCI-H1299 [7] = experiment: Cytotoxicity against human NCI-H1299 cells expressing VIPR1 in presence of 2% serum; format: functional, cell-based; procedure, shortened: as §1
# NCI-H727 [8] = experiment: Cytotoxicity against human NCI-H727 cells expressing VIPR1 in presence of 2% serum; format: functional, cell-based; procedure, shortened: as §1
Structure (SMILES),Activity (NCI-H1299 [1]),Activity (NCI-H727 [2]),Activity (Calu-6 [3]),Activity [4],IC50 [5],Activity (Calu-6 [6]),Activity (NCI-H1299 [7]),Activity (NCI-H727 [8])
CC(C)c1cc(C(C)(C)C)cc(-c2ccc3ccccc3c2)c1CO,inactive,inactive,inactive,Active,0.12 µM,–,–,–
N#Cc1c(NC(=O)C2CCC2)sc2c1CCCC2,–,–,–,Active,1.8 µM,inactive,inactive,inactive
CCC(=O)Nc1sc2c(c1C#N)CCCC2,–,–,–,Active,12 µM,inactive,inactive,inactive
Cc1cccc(CCC(=O)Nc2sc3c(c2C#N)CCCC3)c1,–,–,–,Active,0.75 µM,inactive,inactive,inactive
CC(C)c1cc(C(C)(C)C)cc(-c2cccc(-c3ccccc3)c2)c1CO,inactive,inactive,inactive,Active,0.21 µM,–,–,–
N#Cc1c(NC(=O)COc2ccccc2)sc2c1CCCC2,–,–,–,Active,9.1 µM,inactive,inactive,inactive
CC(C)c1cc(C(C)(C)C)cc(-c2ccc(Cl)cc2)c1CO,inactive,inactive,inactive,Active,0.29 µM,–,–,–
CC(C)c1cc(C(C)(C)C)cc(-c2cccc(Cl)c2)c1CO,inactive,inactive,inactive,Active,0.1 µM,–,–,–
N#Cc1c(NC(=O)Cc2cc3ccccc3[nH]2)sc2c1CCCC2,–,–,–,Active,50 µM,inactive,inactive,inactive
N#Cc1c(NC(=O)C2CC2)sc2c1CCCC2,–,–,–,Active,2.7 µM,inactive,inactive,inactive
CC(C)c1cc(C(C)(C)C)cc(-c2cccc3ccccc23)c1CO,inactive,inactive,inactive,Active,0.18 µM,–,–,–
N#Cc1c(NC(=O)Cc2cc3ccccc3s2)sc2c1CCCC2,–,–,–,Active,1.9 µM,inactive,inactive,inactive
N#Cc1c(NC(=O)CC2Cc3ccccc3O2)sc2c1CCCC2 (stereo not given),–,–,–,Active,3.8 µM,inactive,inactive,inactive
COc1cccc(-c2cc(C(C)(C)C)cc(C(C)C)c2CO)c1,inactive,inactive,inactive,Active,0.2 µM,–,–,–
CSc1cccc(-c2cc(C(C)(C)C)cc(C(C)C)c2CO)c1,inactive,inactive,inactive,Active,0.17 µM,–,–,–
COc1ccc(CCC(=O)Nc2sc3c(c2C#N)CCCC3)cc1,–,–,–,Active,0.41 µM,inactive,inactive,inactive
N#Cc1c(NC(=O)C2CCc3ccccc3C2)sc2c1CCCC2 (stereo not given),–,–,–,Active,12 µM,inactive,inactive,inactive
CC(C)c1cc(C(C)(C)C)cc(-c2cccc(C(F)(F)F)c2)c1CO,inactive,inactive,inactive,Active,> 50 µM,–,–,–

Structure (SMILES),Activity (NCI-H1299 [1]),Activity (NCI-H727 [2]),Activity (Calu-6 [3]),Activity [4],IC50 [5],Activity (Calu-6 [6]),Activity (NCI-H1299 [7]),Activity (NCI-H727 [8])
CC(C)c1cc(C(C)(C)C)cc(-c2ccc(-c3ccccc3)cc2)c1CO,inactive,inactive,inactive,Active,0.68 µM,–,–,–
CC(=O)Nc1sc2c(c1C#N)CCCC2,–,–,–,Active,13 µM,inactive,inactive,inactive
N#Cc1c(NC(=O)CCc2ccc(Cl)cc2)sc2c1CCCC2,–,–,–,Active,1.2 µM,inactive,inactive,inactive
CC(C)c1cc(C(C)(C)C)cc(-c2cccc(C#N)c2)c1CO,inactive,inactive,inactive,Active,> 50 µM,–,–,–
N#Cc1c(NC(=O)C2CCCC2)sc2c1CCCC2,–,–,–,Active,0.47 µM,inactive,inactive,inactive
Cc1ccc(-c2cc(C(C)(C)C)cc(C(C)C)c2CO)cc1C,inactive,inactive,inactive,Active,0.081 µM,–,–,–
Cc1ccc(-c2cc(C(C)(C)C)cc(C(C)C)c2CO)cc1,inactive,inactive,inactive,Active,0.3 µM,–,–,–
Cc1ccccc1-c1cc(C(C)(C)C)cc(C(C)C)c1CO,inactive,inactive,inactive,Active,> 50 µM,–,–,–
N#Cc1c(NC(=O)Cc2ccccc2)sc2c1CCCC2,–,–,–,Active,1.6 µM,inactive,inactive,inactive
CC(C)CC(=O)Nc1sc2c(c1C#N)CCCC2,–,–,–,Active,1.9 µM,inactive,inactive,inactive
Cc1ccc(CCC(=O)Nc2sc3c(c2C#N)CCCC3)cc1,–,–,–,Active,0.48 µM,inactive,inactive,inactive
COc1cccc(CCC(=O)Nc2sc3c(c2C#N)CCCC3)c1,–,–,–,Active,0.61 µM,inactive,inactive,inactive
N#Cc1c(NC(=O)CCc2ccccc2)sc2c1CCCC2,–,–,–,Active,0.29 µM,inactive,inactive,inactive
N#Cc1c(NC(=O)C2Cc3ccccc3C2)sc2c1CCCC2,–,–,–,Active,17 µM,inactive,inactive,inactive
N#Cc1c(NC(=O)C2CCCCC2)sc2c1CCCC2,–,–,–,Active,0.47 µM,inactive,inactive,inactive
CC(C)C(=O)Nc1sc2c(c1C#N)CCCC2,–,–,–,Active,3.4 µM,inactive,inactive,inactive
Cc1ccccc1CCC(=O)Nc1sc2c(c1C#N)CCCC2,–,–,–,Active,11 µM,inactive,inactive,inactive
